The source made the active and inactive calls. The calls are words filed in the database; no cut-off is given here.

The IC50 is the concentration that gives 50% inhibition. As a reminder, the inhibition is the drop in the measured response relative to a control, in per cent. Usually Papp stands for the rate of passage across a membrane or cell layer, normalised by area and donor concentration. A high value points to fast passage.

The species entered for data set [1] is Rattus norvegicus. The data set is described as follows: Selectivity index, ratio of IC50 for rat serum BuChE to IC50 for 5% rat cortex homogenate AChE.
For data set [2], the target named is Acetylcholinesterase (Electrophorus electricus, UniProt O42275). The data set is described as follows: Inhibition of electric eel AChE using acetylthiocholine chloride as substrate after 15 mins by Ellman's method.
The next data set has as its target Cholinesterase (Equus caballus, UniProt P81908). The data set can be described thus: Inhibition of equine serum BuChE using butyrylthiocholine chloride as substrate after 15 mins by Ellman's method. The method, boiled down:
(§1)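 Ellman assay. Equine serum or rat serum BuChE pre-incubated with test compound at various concentrations (DMSO <1%) in 0.1 M phosphate buffer pH 8.0 for 15 min at 37°C. DTNB (0.2%) added, absorbance read at 412 nm. Inhibition % = (1−Ai/Ac)×100. IC50 is the mean of three independent experiments, each run in triplicate.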

Data set [3] addresses T1, Acetylcholinesterase (Rattus norvegicus, UniProt P37136).
T1 sequence (P37136 whole entry): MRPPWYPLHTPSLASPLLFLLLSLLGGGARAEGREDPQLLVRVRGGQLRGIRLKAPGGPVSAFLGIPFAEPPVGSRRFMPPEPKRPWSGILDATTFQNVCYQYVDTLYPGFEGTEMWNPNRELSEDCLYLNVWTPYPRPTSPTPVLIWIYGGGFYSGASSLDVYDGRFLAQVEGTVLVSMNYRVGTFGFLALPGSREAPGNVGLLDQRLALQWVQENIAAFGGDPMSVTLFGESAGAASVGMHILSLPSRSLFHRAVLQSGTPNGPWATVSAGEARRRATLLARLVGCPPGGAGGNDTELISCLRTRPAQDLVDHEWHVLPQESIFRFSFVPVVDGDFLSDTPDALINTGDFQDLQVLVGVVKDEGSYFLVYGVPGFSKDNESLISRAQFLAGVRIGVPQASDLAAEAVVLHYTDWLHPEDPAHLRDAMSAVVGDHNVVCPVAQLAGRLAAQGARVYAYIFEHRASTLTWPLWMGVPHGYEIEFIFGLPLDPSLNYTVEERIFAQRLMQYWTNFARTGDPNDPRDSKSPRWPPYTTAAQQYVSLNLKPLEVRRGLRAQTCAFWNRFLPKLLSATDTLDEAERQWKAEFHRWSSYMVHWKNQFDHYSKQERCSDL

Data set [4] is described as follows: Inhibition of rat serum BuChE using butyrylthiocholine chloride as substrate after 15 mins by Ellman's method. The method, boiled down:
as §1
In general terms: Ellman's reagent forms a yellow product with free thiols.

Data set [5] in a line: Selectivity index, ratio of IC50 for equine serum BuChE to IC50 for electric eel AChE.
The target in data set [6] is Acetylcholinesterase (Electrophorus electricus) (UniProt O42275). The data set is described as follows: Mixed type inhibition of electric eel AChE using acetylthiocholine iodide as substrate up to 1 uM preincubated for 15 mins followed by substrate addition by Lineweaver-Burk plot analysis. The method, boiled down: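 Purified Electrophorus electricus AChE (0.5 units/mL) in 0.1 M phosphate buffer pH 8.0 with 0.2% DTNB. Three inhibitor concentrations pre-incubated with enzyme for 15 min at 37°C, then acetylthiocholine iodide added at varying concentrations. Hydrolysis followed at 412 nm; no-inhibitor controls run in parallel. Weighted least-squares double-reciprocal analysis; Ki taken from the x-intercept of a secondary slope replot.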

Data set [7] concerns the target T2, Amine oxidase [flavin-containing] A (Homo sapiens, UniProt P21397).
T2 sequence (P21397 whole entry): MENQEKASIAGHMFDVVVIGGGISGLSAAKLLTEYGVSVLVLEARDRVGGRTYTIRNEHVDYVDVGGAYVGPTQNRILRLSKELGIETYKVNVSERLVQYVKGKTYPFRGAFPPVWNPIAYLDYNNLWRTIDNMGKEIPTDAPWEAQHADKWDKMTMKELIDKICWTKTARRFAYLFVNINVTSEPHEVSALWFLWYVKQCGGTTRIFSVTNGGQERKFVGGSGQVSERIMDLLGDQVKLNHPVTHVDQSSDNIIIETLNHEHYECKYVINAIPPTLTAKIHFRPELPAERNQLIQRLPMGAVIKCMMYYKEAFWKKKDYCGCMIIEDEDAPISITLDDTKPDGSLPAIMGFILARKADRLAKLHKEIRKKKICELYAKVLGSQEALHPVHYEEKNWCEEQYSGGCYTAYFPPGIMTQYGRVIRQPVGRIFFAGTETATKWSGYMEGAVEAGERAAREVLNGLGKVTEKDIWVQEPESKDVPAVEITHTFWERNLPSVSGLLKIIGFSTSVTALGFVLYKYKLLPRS
The data set is described as follows: Inhibition of recombinant human MAO-A expressed in baculovirus infected BTI insect cells using kynuramine as substrate after 30 mins by fluorescence assay.

Data set [8] deals with T3, Amine oxidase [flavin-containing] B (Homo sapiens, UniProt P27338).
T3 sequence (P27338 whole entry): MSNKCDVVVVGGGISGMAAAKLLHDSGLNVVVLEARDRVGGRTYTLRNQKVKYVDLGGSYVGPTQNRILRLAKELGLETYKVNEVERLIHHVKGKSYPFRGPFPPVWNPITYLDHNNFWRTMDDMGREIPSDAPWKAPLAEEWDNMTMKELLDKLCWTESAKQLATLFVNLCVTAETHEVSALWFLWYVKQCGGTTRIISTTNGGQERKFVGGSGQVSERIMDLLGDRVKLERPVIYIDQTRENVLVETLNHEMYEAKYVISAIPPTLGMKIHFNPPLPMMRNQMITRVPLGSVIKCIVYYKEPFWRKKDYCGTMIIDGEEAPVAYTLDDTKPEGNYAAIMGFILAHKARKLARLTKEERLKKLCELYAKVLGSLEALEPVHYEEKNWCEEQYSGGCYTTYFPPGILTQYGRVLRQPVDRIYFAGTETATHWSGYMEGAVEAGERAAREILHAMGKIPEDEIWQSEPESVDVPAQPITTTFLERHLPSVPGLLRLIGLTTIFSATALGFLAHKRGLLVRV
The data set is described as follows: biochemical. It is filed as cell-based.

A further data set is filed under the species Homo sapiens. The data set can be described thus: Selectivity index, ratio of IC50 for recombinant human MAO-B to IC50 for recombinant human MAO-A.
The subject of data set [9] is PC-12. The data set can be described thus: Cytotoxicity against rat PC12 cells assessed as decrease in cell viability up to 10 uM after 24 hrs by MTT assay. It is filed as cell-based. The settings on record: pc-12, 24 h. In general terms: Tetrazolium dyes change colour on reduction, which living cells bring about.
The test system of data set [10] is PC-12. The data set can be described thus: Cytotoxicity against rat PC12 cells assessed as decrease in cell viability at 100 uM after 24 hrs by MTT assay. It is filed as cell-based. The settings on record: pc-12, 24 h.
The next data set can be described thus: physchem. The settings on record: PAMPA. A general note: PAMPA measures passive passage across an artificial lipid membrane.
Data set [11] deals with Acetylcholinesterase (Electrophorus electricus) (UniProt O42275). The data set is described as follows: Inhibition of electric eel AChE at 25 uM using acetylthiocholine chloride as substrate after 15 mins by Ellman's method relative to control.
For data set [12], the target named is Cholinesterase (Equus caballus) (UniProt P81908). The data set is described as follows: Inhibition of equine serum BuChE at 25 uM using butyrylthiocholine chloride as substrate after 15 mins by Ellman's method relative to control.
The species named for data set [13] is Rattus norvegicus. The data set is described as follows: Inhibition of rat serum BuChE at 25 uM using butyrylthiocholine chloride as substrate after 15 mins by Ellman's method relative to control.
Data set [14] deals with T4, Acetylcholinesterase (Rattus norvegicus) (UniProt P37136).
T4 sequence (whole entry): T1 sequence (P37136 whole entry)
As to conditions: at 25 µM.

Acetylcholinesterase (Electrophorus electricus), sequence (O42275 24-633 limits assumed): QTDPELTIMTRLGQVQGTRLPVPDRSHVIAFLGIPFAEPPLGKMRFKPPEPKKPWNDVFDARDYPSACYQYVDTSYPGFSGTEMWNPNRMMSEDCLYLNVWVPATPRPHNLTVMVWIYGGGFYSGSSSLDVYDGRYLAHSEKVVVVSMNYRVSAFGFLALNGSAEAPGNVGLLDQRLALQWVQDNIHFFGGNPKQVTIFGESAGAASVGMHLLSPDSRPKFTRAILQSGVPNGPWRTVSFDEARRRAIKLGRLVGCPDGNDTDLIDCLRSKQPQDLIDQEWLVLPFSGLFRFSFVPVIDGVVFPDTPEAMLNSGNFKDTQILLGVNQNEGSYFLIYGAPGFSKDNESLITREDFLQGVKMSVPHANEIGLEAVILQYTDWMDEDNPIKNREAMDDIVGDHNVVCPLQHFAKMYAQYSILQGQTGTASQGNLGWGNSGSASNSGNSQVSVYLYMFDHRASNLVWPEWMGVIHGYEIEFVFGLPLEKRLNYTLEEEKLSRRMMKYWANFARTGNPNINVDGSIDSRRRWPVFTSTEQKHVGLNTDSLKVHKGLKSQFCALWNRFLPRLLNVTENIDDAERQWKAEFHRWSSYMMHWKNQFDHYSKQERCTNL
Cholinesterase (Equus caballus), sequence (P81908 whole entry): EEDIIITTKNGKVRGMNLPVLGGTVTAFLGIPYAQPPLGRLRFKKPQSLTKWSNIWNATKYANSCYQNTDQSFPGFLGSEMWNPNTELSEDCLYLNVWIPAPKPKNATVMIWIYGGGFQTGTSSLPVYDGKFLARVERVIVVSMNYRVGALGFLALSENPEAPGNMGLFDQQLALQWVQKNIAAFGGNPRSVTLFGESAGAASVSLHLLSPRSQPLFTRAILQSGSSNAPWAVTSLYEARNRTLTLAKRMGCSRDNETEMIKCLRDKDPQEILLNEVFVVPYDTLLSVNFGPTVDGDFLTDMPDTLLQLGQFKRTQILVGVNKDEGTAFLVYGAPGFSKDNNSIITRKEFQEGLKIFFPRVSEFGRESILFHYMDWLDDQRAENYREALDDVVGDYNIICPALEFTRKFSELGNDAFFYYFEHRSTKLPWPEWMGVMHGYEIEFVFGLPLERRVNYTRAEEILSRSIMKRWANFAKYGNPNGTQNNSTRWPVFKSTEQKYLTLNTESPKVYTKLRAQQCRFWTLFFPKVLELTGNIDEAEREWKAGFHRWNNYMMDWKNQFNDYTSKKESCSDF
Cholinesterase, sequence (P81908 whole entry): as above
Acetylcholinesterase (Electrophorus electricus, UniProt O42275), sequence (O42275 whole entry): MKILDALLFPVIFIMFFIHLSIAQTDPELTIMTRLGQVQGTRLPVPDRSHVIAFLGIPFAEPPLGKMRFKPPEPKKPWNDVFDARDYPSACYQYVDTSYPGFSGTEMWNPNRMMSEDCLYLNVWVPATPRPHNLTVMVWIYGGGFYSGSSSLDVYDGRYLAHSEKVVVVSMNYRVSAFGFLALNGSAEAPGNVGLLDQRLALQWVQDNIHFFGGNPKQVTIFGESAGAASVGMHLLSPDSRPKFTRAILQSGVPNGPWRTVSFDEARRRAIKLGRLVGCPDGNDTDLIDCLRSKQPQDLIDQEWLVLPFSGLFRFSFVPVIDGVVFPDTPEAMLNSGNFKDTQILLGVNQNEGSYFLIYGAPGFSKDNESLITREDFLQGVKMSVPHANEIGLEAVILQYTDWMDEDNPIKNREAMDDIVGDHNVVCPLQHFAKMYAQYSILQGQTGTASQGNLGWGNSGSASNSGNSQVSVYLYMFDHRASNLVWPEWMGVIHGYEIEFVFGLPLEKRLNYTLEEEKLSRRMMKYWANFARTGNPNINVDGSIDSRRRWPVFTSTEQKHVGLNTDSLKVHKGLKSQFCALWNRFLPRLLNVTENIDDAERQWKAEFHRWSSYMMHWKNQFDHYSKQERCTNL

Regarding `O=C1CCc2ccc(OCCCCCCN3CCC(Cc4ccccc4)CC3)cc2N1`, the Ratio IC50 in the data set filed under Rattus norvegicus [1] is 1.9; in data set [5], 4.1; in the data set filed under Homo sapiens, 4.7. For the same compound, the concentration for half-maximal inhibition (IC50) at Acetylcholinesterase [2] is 560 nM; against Cholinesterase, 2300 nM; on Acetylcholinesterase [3], 1900 nM; in data set [4], 3600 nM; in data set [7], 300 nM; in data set [8], 1400 nM. Moreover, the inhibition result in data set [6] was “Active”. The Activity entry with PC-12 [9] was “Non-Toxic”; in the data set on PC-12 [10], 87.3%. The compound also displayed a Papp at 18 h, 100 ug/ml in “physchem” of 25.6 ×10⁻⁶ cm/s.
On to `O=C1CCc2ccc(O)cc2N1`, for which the inhibition (in data set [11]; in data set [12]; in the data set listed under Rattus norvegicus [13]; in data set [14]) was below 5% throughout.

For the origin of these results see ChEMBL document CHEMBL4033676, “Design, synthesis and biological evaluation of 3,4-dihydro-2(1H)-quinoline-O-alkylamine derivatives as new multipotent cholinesterase/monoamine oxidase inhibitors for the treatment of Alzheimer's disease” (Bioorg Med Chem, 2017).
